Most compounds without a hit are left out; they make up all but 3.7% or so of the library.
MC4R antagonist – blocks human MC4R cAMP signaling; P32245; MC4R-expressing cells, MTII-stimulated cAMP, LANCE TR-FRET; inhibition, % at 6.5 µM; hit rate 0.48% among 360,000; AID 540295;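 active means inhibition above its plate's cutoff, the mean of tested wells on that plate plus 3 SD, cut at about 29% in these data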
Target sequence (P32245 whole entry, looked up): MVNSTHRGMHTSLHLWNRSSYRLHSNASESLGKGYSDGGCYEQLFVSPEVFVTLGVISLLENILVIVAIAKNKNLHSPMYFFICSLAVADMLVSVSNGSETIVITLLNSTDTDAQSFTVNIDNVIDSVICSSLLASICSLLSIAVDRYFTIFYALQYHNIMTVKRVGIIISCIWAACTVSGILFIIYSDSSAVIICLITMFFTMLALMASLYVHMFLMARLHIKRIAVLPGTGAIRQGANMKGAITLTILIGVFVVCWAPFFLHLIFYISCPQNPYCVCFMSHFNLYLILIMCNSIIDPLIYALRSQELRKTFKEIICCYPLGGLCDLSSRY
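system = U2OS cells with stable human MC4R expression | also added = Melanotan II challenge after compound preincubation | dosing = one concentration, 6.5 µM nominal | incubation = compound 30 min, challenge 1 h, detection 1 h | measured by = TR-FRET with Eu-cAMP and labeled anti-cAMP, 671 nm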
EBI2 block – blocks human EBI2 receptor beta-arrestin signaling. P32249. EBI2 beta-arrestin recruitment, luminescence, 7a,25-OHC stimulated. inhibition, % at 5 µM. hit rate 0.81% among 360,000; in the data active means inhibition above about 38%;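 further: enzyme fragment complementation signal reports receptor beta-arrestin coupling in cells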
Target sequence (P32249 whole entry, looked up, the tested form may be a part): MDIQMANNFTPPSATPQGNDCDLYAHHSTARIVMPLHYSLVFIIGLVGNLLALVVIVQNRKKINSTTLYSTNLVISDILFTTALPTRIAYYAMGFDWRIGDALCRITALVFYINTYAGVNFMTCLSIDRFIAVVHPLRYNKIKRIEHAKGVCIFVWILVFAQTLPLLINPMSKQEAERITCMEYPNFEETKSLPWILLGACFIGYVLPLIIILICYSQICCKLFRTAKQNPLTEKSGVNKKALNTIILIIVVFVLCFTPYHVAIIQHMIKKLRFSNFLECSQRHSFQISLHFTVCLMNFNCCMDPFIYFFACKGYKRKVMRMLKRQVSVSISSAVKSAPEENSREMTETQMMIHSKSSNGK
Exocytosis inh – lytic granule exocytosis inhibition; TALL-104 LAMP-1 surface exposure, flow cytometry; cells stimulated with thapsigargin and PMA; inhibition, % at 10 µM; hit rate 0.66% among 360,000; AID 651702;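 active means inhibition above about 55%, limit read from the data; inconclusive means no clear call, values can overlap the other calls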
Myeloid diff 2 – myeloid differentiation induction; ER-HoxA9 myeloid progenitors, lysozyme-GFP differentiation, flow cytometry; calls only at 10 µM; hit rate 1% among 360,000; AID 624256;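 active means normalized GFP-positive differentiation at or above the plate's own cutoff, the solvent-only control mean plus 3 SD; inconclusive means no clear call, values can overlap the other calls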;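 further: cells exposed to compound for four days before flow analysis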
MC4R ag barr – human MC4R agonism via beta-arrestin; P32245; U2OS MC4R beta-arrestin complementation, luminescence; percent of melanotan II response, DMSO zero; activation, % at 8.9 µM; hit rate 0.98% among 360,000; AID 540308;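 active means activation above a per-plate cutoff, the mean activation of sample wells on that plate plus 3 SD, cut at about 8% in these data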
MC4R barr ag – human MC4R beta-arrestin agonism confirmation | shares compounds with MC4R ag barr | U2OS MC4R beta-arrestin recruitment, luminescence; scaled DMSO 0%, Melanotan II 100% | activation, % at 8.9 µM | hit rate 31% among 2,400;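 active means mean activation across replicates above the hit cutoff set in the earlier primary screen, cut at about 8% in these data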
MOR DOR agonist – activates mu-delta opioid heterodimer, MC4R agonist counter-screen | AID 602194 | activation, % at 9.2 µM | shares compounds with MC4R ag barr | U2OS PathHunter beta-arrestin, beta-gal luminescence; percent of deltorphin B response, DMSO zero | hit rate 5.8% among 2,400;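 active means mean activation across replicates exceeds the hit threshold derived in the earlier primary screen, cut at about 18% in these data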
Numbers stand for hits.

What do the screens show for `Cc1cc(-n2c(SCC(=O)NCc3cccs3)nc3n[nH]c(C)c3c2=N)ccc1Cl`?
MC4R antagonist: inactive; EBI2 block: inactive; Exocytosis inh: inactive; Myeloid diff 2: inactive; MC4R ag barr: 13; MC4R barr ag: inactive; MOR DOR agonist: inactive

How did Cc1ccc(-n2nc(C)c(=O)c(-c3ccccc3)c2NC(=O)C(C)C)cc1 do in these assays?
MC4R antagonist: inactive; EBI2 block: inactive; Exocytosis inh: inactive; Myeloid diff 2: inactive; MC4R ag barr: inactive

What do the screens show for `Cc1ccc(NC(=O)C(C)c2ccc(-c3ccccc3)c(F)c2)c(C)c1` (centres undefined)?
MC4R antagonist: inactive; EBI2 block: inactive; Exocytosis inh: inactive; Myeloid diff 2: inactive; MC4R ag barr: 9.6; MC4R barr ag: inactive; MOR DOR agonist: inactive

Results for c1ccc(CSc2ccc(-c3ccc4c(c3)OCO4)nn2)cc1 ?
MC4R antagonist: inactive; EBI2 block: inactive; Exocytosis inh: inactive; Myeloid diff 2: inactive; MC4R ag barr: 29; MC4R barr ag: inactive; MOR DOR agonist: inactive

How did CCN(CC)C(=O)C1=C(C)N(CCCOC)C(=O)C(CC(=O)NCCc2ccccn2)C1 (centres undefined) do in these assays?
MC4R antagonist: inactive; EBI2 block: inactive; Exocytosis inh: inactive; Myeloid diff 2: inactive; MC4R ag barr: inactive

Results for CC(=O)Nc1cc(-c2ccc(S(C)(=O)=O)cc2)cn2c(-c3ccc(F)c(Cl)c3)cnc12 ?
MC4R antagonist: inactive; EBI2 block: inactive; Exocytosis inh: inactive; Myeloid diff 2: inactive; MC4R ag barr: 19.5; MC4R barr ag: 16.9; MOR DOR agonist: inactive

Results for COc1ccccc1N/C=C(\C#N)c1nc2ccccc2[nH]1 ?
MC4R antagonist: inactive; EBI2 block: inactive; Exocytosis inh: inactive; Myeloid diff 2: inactive; MC4R ag barr: 11; MC4R barr ag: inactive; MOR DOR agonist: inactive

What do the screens show for `CCC(=O)c1cn(CC(=O)Nc2ccc(C)cc2C)c2ccccc12`?
MC4R antagonist: inactive; EBI2 block: inactive; Exocytosis inh: inactive; Myeloid diff 2: inactive; MC4R ag barr: inactive

What do the screens show for `O=CNc1cc(-c2cccc(F)c2)cn2c(-c3ccc(F)cc3)cnc12`?
MC4R antagonist: inactive; EBI2 block: inactive; Exocytosis inh: inactive; Myeloid diff 2: inactive; MC4R ag barr: 11.9; MC4R barr ag: 16.4; MOR DOR agonist: inactive

What do the screens show for `O=C(Nc1ccccc1-c1ccccc1)c1cccc(C(F)(F)F)c1`?
MC4R antagonist: inactive; EBI2 block: inactive; Exocytosis inh: inactive; Myeloid diff 2: inactive; MC4R ag barr: inactive

What do the screens show for `O=C(CCNS(=O)(=O)c1ccccc1F)OCc1ccccc1Cl`?
MC4R antagonist: inactive; EBI2 block: inactive; Exocytosis inh: inactive; Myeloid diff 2: inactive; MC4R ag barr: inactive

What do the screens show for `Cn1nc2c(c1C(=O)N1CCCC(C(=O)c3cc(F)ccc3F)C1)CCCC2` (centres undefined)?
MC4R antagonist: inactive; EBI2 block: inactive; Exocytosis inh: inactive; Myeloid diff 2: inactive; MC4R ag barr: inactive

What do the screens show for `O=S(=O)(NCc1ccccc1)c1ccc(S(=O)(=O)N(Cc2ccccn2)Cc2ccco2)cc1`?
MC4R antagonist: inactive; EBI2 block: inactive; Exocytosis inh: inactive; Myeloid diff 2: inactive; MC4R ag barr: 10.2; MC4R barr ag: inactive; MOR DOR agonist: inactive

How did Oc1cccc(C(O)CNCc2ccc(OCc3ccc(Cl)cc3Cl)cc2)c1 (centres undefined) do in these assays?
MC4R antagonist: inactive; EBI2 block: inactive; Exocytosis inh: inactive; Myeloid diff 2: inactive; MC4R ag barr: 14; MC4R barr ag: 27; MOR DOR agonist: inactive

How did CCOc1cc(N2CCOCC2)c(OCC)cc1NC(=O)c1cc(-c2ccco2)nc2ccccc12 do in these assays?
MC4R antagonist: inactive; EBI2 block: inactive; Exocytosis inh: inactive; Myeloid diff 2: inconclusive; MC4R ag barr: 13.8; MC4R barr ag: 9.2; MOR DOR agonist: inactive

What do the screens show for `C=CCN(c1ccccc1)S(=O)(=O)c1ccc(Cl)c(C(=O)OCC(=O)c2[nH]c(C)c(C(C)=O)c2C)c1`?
MC4R antagonist: inactive; EBI2 block: inactive; Exocytosis inh: inactive; Myeloid diff 2: inactive; MC4R ag barr: inactive

What do the screens show for `CCOc1ccccc1CNc1nnnn1C`?
MC4R antagonist: inactive; EBI2 block: inactive; Exocytosis inh: inactive; Myeloid diff 2: inactive; MC4R ag barr: inactive

What do the screens show for `Cc1cc(C)nc(SCc2cnc(C)nc2N)n1`?
MC4R antagonist: inactive; EBI2 block: inactive; Exocytosis inh: inactive; Myeloid diff 2: inactive; MC4R ag barr: inactive

Results for CCc1cc(C(=O)Cc2cnn(-c3ccccc3)c2)c(O)cc1O ?
MC4R antagonist: inactive; EBI2 block: inactive; Exocytosis inh: inactive; Myeloid diff 2: inactive; MC4R ag barr: 22.0; MC4R barr ag: inactive; MOR DOR agonist: inactive

How did CCNC(=O)Nc1nc2ccccc2s1 do in these assays?
MC4R antagonist: inactive; EBI2 block: inactive; Exocytosis inh: inactive; Myeloid diff 2: inactive; MC4R ag barr: inactive

Results for C/C=C/C(=O)Nc1nnc(-c2ccccc2C)s1 ?
MC4R antagonist: inactive; EBI2 block: inactive; Exocytosis inh: inactive; Myeloid diff 2: inactive; MC4R ag barr: 19.2; MC4R barr ag: inactive; MOR DOR agonist: inactive

What do the screens show for `N#Cc1ccc(-c2ccc(OCC(=O)NCC(=O)Nc3ccc(F)c(F)c3F)cc2)cc1`?
MC4R antagonist: inactive; EBI2 block: inactive; Exocytosis inh: inactive; Myeloid diff 2: inactive; MC4R ag barr: 18.0; MC4R barr ag: inactive; MOR DOR agonist: inactive

What do the screens show for `CCn1c2ccccc2c2cc(NC(=O)CSc3nnc(-c4ccc(OC)cc4)n3N)ccc21`?
MC4R antagonist: inactive; EBI2 block: inactive; Exocytosis inh: inactive; Myeloid diff 2: inactive; MC4R ag barr: 21; MC4R barr ag: 12; MOR DOR agonist: 20

Results for Cc1c(NC(=O)c2cc(-c3ccccc3)nc3ccccc23)c(=O)n(-c2ccccc2)n1C ?
MC4R antagonist: inactive; EBI2 block: inactive; Exocytosis inh: inactive; Myeloid diff 2: inactive; MC4R ag barr: inactive

What do the screens show for `COCCOc1ccc(C(F)(F)F)cc1NC(=O)c1ccc(C)cc1`?
MC4R antagonist: inactive; EBI2 block: inactive; Exocytosis inh: inactive; Myeloid diff 2: inactive; MC4R ag barr: 14.6; MC4R barr ag: inactive; MOR DOR agonist: inactive

How did CC(C)C[C@H]1COc2cccc(N3CCSCC3)c2S(=O)(=O)N1 do in these assays?
EBI2 block: inactive; Exocytosis inh: inactive; Myeloid diff 2: inactive

Compound activity (PubChem BioAssay)
